To fix the notation:
B1: Osa-1-4 twister ribozyme (parent)
chain: CCGCCUAACACUGCCAAUGCCGGUCCCAAGCCCGGAUAAAAGUGGAGGGGGCGG

In this series the parent is B1. Put plainly: self-cleavage, relative activity (ratio to wild type); higher = more cleavage; co-transcriptional. The gist of the method:
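The 48 positions downstream of the cleavage site in a 54-nucleotide Oryza sativa twister ribozyme template were synthesised at 97 % wild-type base and 1 % of each other base. The template was transcribed in vitro at 37 °C for 2 h, with self-cleavage allowed during transcription. Reads with or without upstream sequence after deep sequencing marked cleavage status, and relative activity is fraction cleaved normalised to wild type.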
For the variant CCGCCUAACACUGCCAAUGCCGGACCCAACCCCGGAUAAAAGUGGAGGGGGCGG, the self-cleavage was 0.03.
The same measure for CCGCCUAACACUGCCAAUGCCGGGCCCAACCCCGGAUAAAAGUGGAGGGGGCGG: 0.01; for CCGCCUAACACUGCCAAUGCCGGCCCCAACCCCGGAUAAAAGUGGAGGGGGCGG: 0.04; for CCGCCUAACACUGCCAAUGCCGGUCCCAACCCCGCAUAAAAGUGGAGGGGGCGG: 0.04.
CCGCCUAACACUGCCAAUGCCGGUCCCAACCCCGUAUAAAAGUGGAGGGGGCGG: the self-cleavage came out at 0.04.
Regarding CCGCCUAACACAGCCAAUGCCGGUCCCAACCCCGGAUAAAAGUGGAGGGGGCGG, the self-cleavage was 0.06.
In the case of CCGCCUAACACGGCCAAUGCCGGUCCCAACCCCGGAUAAAAGUGGAGGGGGCGG, the self-cleavage was 0.1.
The same measure for CCGCCUAACACCGCCAAUGCCGGUCCCAACCCCGGAUAAAAGUGGAGGGGGCGG: 0.03.
The same measure for CCGCCUAACACUGCCAAUGCCGGUCCCAAUCCCAGAUAAAAGUGGAGGGGGCGG: 0.04; for CCGCCUAACACUGCCAAUGCCGGUCCCAACCCCGGAUAAAACUGGAGGGGGCGG: 0.04; for CCGCCUAACACUGCCAAUGCCGGUCCCAACCCCGGAUAAAAAUGGAGGGGGCGG: 0.04.
The same measure for CCGCCUAACACUGCCAAUGCCGGUCCCAACCCCGGAUAAAAUUGGAGGGGGCGG: 0.02; for CCGCCUAACACUGCCAAUGCCGGUCCCAACCCCGGAUAAAAGUGGAGGGGACGG: 0.05.
As for CCGCCUAACACUGCCAAUGCCGGUCCCAACCCCGGAUAAAAGUGGAGGGGCCGG, the self-cleavage was determined as 0.03.
Then CCGCCUAACACUGCCAAUGCCGGUCCCAACCCCGGAUAAAAGUGGAGGGGUCGG, with 0.03; and CCGCCUAACACUGCCAAUGCCGGUCCCAACCCCGGAUAAAAGUGGAGGGAGCGG, with 0.04.
Then CCGCCUAACACUGCCAAUGCCGGUCCCAACCCCGGAUAAAAGUGGAGGGCGCGG, with 0.05; and CCGCCUAACACUGCCAAUGCCGGUCCCAACCCCGGAUAAAAGUGGAGGGUGCGG, with 0.05; and CCGCCUAACACUGCCAAUGCCGGUCCCAACCCCGGAUAAAAGUGAAGGGGGCGG, with 0.03.
Then CCGCCUAACACUGCCAAUGCCGGUCCCAACCCCGGAUAAAAGUGCAGGGGGCGG, with 0.02; and CCGCCUAACACUGCCAAUGCCGGUCCCAACCCCGGAUAAAAGUGUAGGGGGCGG, with 0.02.
For CCGCCUAACACUGCCAAUGCCGGUCCCAACCCCGGAUAAAAGUGGAUGGGGCGG, the self-cleavage worked out at 0.03.
On to CCGCCUAACACUGCCAAUGCCGGUCCCAACCCCGGAUAAAAGUGGAAGGGGCGG, for which the self-cleavage amounted to 0.03.
Regarding CCGCCUAACACUGCCAAUGCCGGUCCCAACCCCGGAUAAAAGUGGACGGGGCGG, the self-cleavage worked out at 0.02.
Then CCGCCUAACACUGCCAAUGCCGGUCCCAACCCCGGAUAAAAGUGGAGGGGGCCG, with 0.02; and CCGCCUAACACUGCCAAUGCCGGUCCCAACCCCGGAUAAAAGUGGAGGGGGCUG, with 0.04.
Then CCGCCUAACACUGCCAAUGCCGGUCCCAACCCCGGAUAAAAGUGGAGGGGGCAG, with 0.04; and CCGCCUAACACUGCCAAUGCCGGUCCCAACCCCGGAUAAAAGUCGAGGGGGCGG, with 0.04.
Turning to CCGCCUAACACUGCCAAUGCCGGUCCCAACCCCGGAUAAAAGUUGAGGGGGCGG, the self-cleavage is 0.04.
Then CCGCCUAACACUGCCAAUGCCGGUCCCAACCCCGGAUAAAAGUAGAGGGGGCGG, with 0.03; and CCGCCUAACACUGCCAAUGCCGGUCCCAACCCCGGAUAAAAGUGGAGGUGGCGG, with 0.02.
The same measure for CCGCCUAACACUGCCAAUGCCGGUCCCAACCCCGGAUAAAAGUGGAGGCGGCGG: 0.02.
In the case of CCGCCUAACACUGCCAAUGCCGGUCCCAACCCCGGAUAAAAGUGGAGGAGGCGG, the self-cleavage amounted to 0.02.
Consider CCGCCUAACACUGCCAAUGCCGGUCCCAACCCCGGAUAAAAGUGGAGGGGGCGU, for which the self-cleavage came to 0.05.
As to CCGCCUAACACUGCCAAUGCCGGUCCCAACCCCGGAUAAAAGUGGAGGGGGCGA, the self-cleavage was found to be 0.05.
As for CCGCCUAACACUGCCAAUGCCGGUCCCAACCCCGGAUAAAAGUGGAGGGGGCGC, the self-cleavage was determined as 0.04.
For CCGCCUAACACUGCCAACGCCGGUCCCAACCCCGGAUAAAAGUGGAGGGGGCGG, the self-cleavage worked out at 0.05.
The same measure for CCGCCUAACACUGCCAAAGCCGGUCCCAACCCCGGAUAAAAGUGGAGGGGGCGG: 0.05; for CCGCCUAACACUGCCAAGGCCGGUCCCAACCCCGGAUAAAAGUGGAGGGGGCGG: 0.06.
The same measure for CCGCCUAACACUGCCAAUGCCGGUCCCAACCCCGGAAAAAAGUGGAGGGGGCGG: 0.03; for CCGCCUAACACUGCCAAUGCCGGUCCCAACCCCGGACAAAAGUGGAGGGGGCGG: 0.04; for CCGCCUAACACUGCCAAUGCCGGUCCCAACCCCGGAGAAAAGUGGAGGGGGCGG: 0.05.
The same measure for CCGCCUAACACUGCCAAUGCCGGUCCCAACCCCGGAUAAAAGUGGAGAGGGCGG: 0.02; for CCGCCUAACACUGCCAAUGCCGGUCCCAACCCCGGAUAAAAGUGGAGCGGGCGG: 0.02.
As for CCGCCUAACACUGCCAAUGCCGGUCCCAACCCCGGAUAAAAGUGGAGUGGGCGG, the self-cleavage came out at 0.02.
Then CCGCCUAACACUGCCAAUGCCGGUCCCAAUCCCGGAUAAAAGUGGAGGGGGCGG, with 0.04.
The same measure for CCGCCUAACACUGCCAAUGCCGGUCCCAACCCCGGAUAAAAGGGGAGGGGGCGG: 0.05; for CCGCCUAACACUGCCAAUGCCGGUCCCAACCCCGGAUAAAAGCGGAGGGGGCGG: 0.04.
The same measure for CCGCCUAACACUGCCAAUGCCGGUCCCAACCCCGGAUAAAAGAGGAGGGGGCGG: 0.05.

Values taken from the RNAGym collection of RNA variant scans (doi:10.1002/anie.201605470).
